Data set [1] can be described thus: Stability in presence of Crotalus admanteus venom phosphodiesterase assessed as intact compound level at 5.5 uM in 50 mM Tris-Hcl buffer (pH 7.5) containing 10 mM MgCl2 incubated for 15 mins at 37 degC by HPLC. Type of data set: ADME. The note with it: pH 7.5, 0.25 h. An outline of the steps:
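12-mers are first trimmed from the 3′ end with the venom 3′-exonuclease to give 7-mer substrates, which are purified by RP-HPLC. These are then re-incubated with enzyme in 50 mM Tris-HCl pH 7.5 with 10 mM MgCl2 at 37 °C for 15 min. The enzyme is heat-inactivated at 90 °C for 5 min, and the fraction of intact ODN remaining is quantified by HPLC.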

For data set [2], the system named is Nucleic Acid. Put plainly: DNA hybridizing activity at single stranded DNA assessed as thermal stability of duplexes formed between compound and complimentary ssDNA by measuring melting temperature at 4 uM in presence of 10 mM pH 7.2 sodium phosphate buffer containing 100 mM NaCl by UV based melting experiment. Type of data set: nucleic-acid assay.
Data set [3] concerns Nucleic Acid. The data set is described as follows: DNA hybridizing activity at single stranded DNA assessed as thermal stability of duplexes formed between compound and complimentary ssDNA by measuring change in melting temperature at 4 uM in presence of 10 mM pH 7.2 sodium phosphate buffer containing 100 mM NaCl by UV based melting experiment relative to untreated control. Type of data set: nucleic-acid assay.

Data set [4] concerns Nucleic Acid. The data set is described as follows: DNA hybridizing activity at single stranded RNA assessed as thermal stability of duplexes formed between compound and complimentary ssRNA by measuring melting temperature at 4 uM in presence of 10 mM pH 7.2 sodium phosphate buffer containing 100 mM NaCl by UV based melting experiment. The class given is nucleic-acid assay.

Data set [5] has as its system Nucleic Acid. The data set is described as follows: DNA hybridizing activity at single stranded RNA assessed as thermal stability of duplexes formed between compound and complimentary ssRNA by measuring change in melting temperature at 4 uM in presence of 10 mM pH 7.2 sodium phosphate buffer containing 100 mM NaCl by UV based melting experiment relative to untreated control. The class given is nucleic-acid assay.

For data set [6], the system named is Nucleic Acid. The data set is described as follows: DNA hybridizing activity at 22 bp double stranded DNA assessed as thermal stability of duplexes formed between compound and complimentary dsDNA by measuring melting temperature at 1.5 uM in presence of 7 mM pH 5.5 sodium phosphate buffer containing 140 mM K, 10 mM MgCl2 by UV based melting experiment. Type of data set: nucleic-acid assay.

The subject of data set [7] is Nucleic Acid. Put plainly: DNA hybridizing activity at 22 bp double stranded DNA assessed as thermal stability of duplexes formed between compound and complimentary dsDNA by measuring change in melting temperature at 1.5 uM in presence of 7 mM pH 5.5 sodium phosphate buffer containing 140 mM K, 10 mM MgCl2 by UV based melting experiment. Type of data set: nucleic-acid assay.

What is called Tm is the temperature at the midpoint of the melting transition. In general, ΔTm refers to the change in melting temperature against a reference sample.

Consider `Cc1cn([C@H]2C[C@H](OP(=O)(O)O)[C@@H](CO[P@@](=O)(O[C@H]3C[C@H](n4cc(C)c(=O)[nH]c4=O)O[C@@H]3COP(=O)(O)O[C@H]3C[C@H](n4cc(C)c(=O)[nH]c4=O)O[C@@H]3COP(=O)(O)O[C@H]3C[C@H](n4cc(C)c(=O)[nH]c4=O)O[C@@H]3COP(=O)(O)O[C@H]3C[C@H](n4ccc(N)nc4=O)O[C@@H]3COP(=O)(O)O[C@H]3C[C@H](n4ccc(N)nc4=O)O[C@@H]3COP(=O)(O)O[C@H]3C[C@H](n4ccc(N)nc4=O)O[C@@H]3CO)SCCN)O2)c(=O)[nH]c1=O`, for which the Stability entry in data set [1] is recorded as “Stable”.

As for `Cc1cn([C@H]2C[C@H](OP(=O)(O)O)[C@@H](CO[P@](=O)(O[C@H]3C[C@H](n4cc(C)c(=O)[nH]c4=O)O[C@@H]3COP(=O)(O)O[C@H]3C[C@H](n4cc(C)c(=O)[nH]c4=O)O[C@@H]3COP(=O)(O)O[C@H]3C[C@H](n4cc(C)c(=O)[nH]c4=O)O[C@@H]3COP(=O)(O)O[C@H]3C[C@H](n4ccc(N)nc4=O)O[C@@H]3COP(=O)(O)O[C@H]3C[C@H](n4ccc(N)nc4=O)O[C@@H]3COP(=O)(O)O[C@H]3C[C@H](n4ccc(N)nc4=O)O[C@@H]3CO)SCCCCCCN)O2)c(=O)[nH]c1=O`, the Stability result in data set [1] is given as “Stable”.

Turning to `Cc1cn([C@H]2C[C@H](OP(=O)(O)OC[C@H]3O[C@@H](n4cc(C)c(=O)[nH]c4=O)C[C@@H]3OP(=O)(O)OC[C@H]3O[C@@H](n4cc(C)c(=O)[nH]c4=O)C[C@@H]3O[P@@](=O)(OC[C@H]3O[C@@H](n4cc(C)c(=O)[nH]c4=O)C[C@@H]3OP(=O)(O)OC[C@H]3O[C@@H](n4cc(C)c(=O)[nH]c4=O)C[C@@H]3OP(=O)(O)OC[C@H]3O[C@@H](n4cc(C)c(=O)[nH]c4=O)C[C@@H]3OP(=O)(O)OC[C@H]3O[C@@H](n4ccc(N)nc4=O)C[C@@H]3OP(=O)(O)OC[C@H]3O[C@@H](n4ccc(N)nc4=O)C[C@@H]3OP(=O)(O)OC[C@H]3O[C@@H](n4ccc(N)nc4=O)C[C@@H]3OP(=O)(O)O)SCCNCCCN)[C@@H](COP(=O)(O)O[C@H]3C[C@H](n4ccc(N)nc4=O)O[C@@H]3COP(=O)(O)O[C@H]3C[C@H](n4ccc(N)nc4=O)O[C@@H]3COP(=O)(O)O[C@H]3C[C@H](n4ccc(N)nc4=O)O[C@@H]3CO)O2)c(=O)[nH]c1=O`, the Tm in data set [2] is 45 °C; in data set [4], 46 °C; in data set [6], 31 °C. In addition, the ΔTm worked out at 3 °C in data set [3], 0 °C in data set [5] and 6 °C in data set [7].

`Cc1cn([C@H]2C[C@H](OP(=O)(O)O)[C@@H](CO[P@](=O)(O[C@H]3C[C@H](n4cc(C)c(=O)[nH]c4=O)O[C@@H]3COP(=O)(O)O[C@H]3C[C@H](n4cc(C)c(=O)[nH]c4=O)O[C@@H]3COP(=O)(O)O[C@H]3C[C@H](n4cc(C)c(=O)[nH]c4=O)O[C@@H]3COP(=O)(O)O[C@H]3C[C@H](n4ccc(N)nc4=O)O[C@@H]3COP(=O)(O)O[C@H]3C[C@H](n4ccc(N)nc4=O)O[C@@H]3COP(=O)(O)O[C@H]3C[C@H](n4ccc(N)nc4=O)O[C@@H]3CO)SCCN)O2)c(=O)[nH]c1=O`: the Stability entry in data set [1] is reported as “Stable”.

In the case of `Cc1cn([C@H]2C[C@H](OP(=O)(O)OC[C@H]3O[C@@H](n4cc(C)c(=O)[nH]c4=O)C[C@@H]3OP(=O)(O)OC[C@H]3O[C@@H](n4cc(C)c(=O)[nH]c4=O)C[C@@H]3O[P@@](=O)(OC[C@H]3O[C@@H](n4cc(C)c(=O)[nH]c4=O)C[C@@H]3OP(=O)(O)OC[C@H]3O[C@@H](n4cc(C)c(=O)[nH]c4=O)C[C@@H]3OP(=O)(O)OC[C@H]3O[C@@H](n4cc(C)c(=O)[nH]c4=O)C[C@@H]3OP(=O)(O)OC[C@H]3O[C@@H](n4ccc(N)nc4=O)C[C@@H]3OP(=O)(O)OC[C@H]3O[C@@H](n4ccc(N)nc4=O)C[C@@H]3OP(=O)(O)OC[C@H]3O[C@@H](n4ccc(N)nc4=O)C[C@@H]3OP(=O)(O)O)SCCCN3CCNCC3)[C@@H](COP(=O)(O)O[C@H]3C[C@H](n4ccc(N)nc4=O)O[C@@H]3COP(=O)(O)O[C@H]3C[C@H](n4ccc(N)nc4=O)O[C@@H]3COP(=O)(O)O[C@H]3C[C@H](n4ccc(N)nc4=O)O[C@@H]3CO)O2)c(=O)[nH]c1=O`, the Tm in data set [2] came to 45 °C; in data set [4], 45 °C; in data set [6] it was 27 °C. The ΔTm was 3 °C in data set [3], -1 °C in data set [5] and 2 °C in data set [7].

Regarding `Cc1cn([C@H]2C[C@H](OP(=O)(O)O)[C@@H](CO[P@@](=O)(S)O[C@H]3C[C@H](n4cc(C)c(=O)[nH]c4=O)O[C@@H]3COP(=O)(O)O[C@H]3C[C@H](n4cc(C)c(=O)[nH]c4=O)O[C@@H]3COP(=O)(O)O[C@H]3C[C@H](n4cc(C)c(=O)[nH]c4=O)O[C@@H]3COP(=O)(O)O[C@H]3C[C@H](n4ccc(N)nc4=O)O[C@@H]3COP(=O)(O)O[C@H]3C[C@H](n4ccc(N)nc4=O)O[C@@H]3COP(=O)(O)O[C@H]3C[C@H](n4ccc(N)nc4=O)O[C@@H]3CO)O2)c(=O)[nH]c1=O`, the Stability entry in data set [1] was “Stable”.

For the compound `Cc1cn([C@H]2C[C@H](OP(=O)(O)O)[C@@H](CO[P@](=O)(S)O[C@H]3C[C@H](n4cc(C)c(=O)[nH]c4=O)O[C@@H]3COP(=O)(O)O[C@H]3C[C@H](n4cc(C)c(=O)[nH]c4=O)O[C@@H]3COP(=O)(O)O[C@H]3C[C@H](n4cc(C)c(=O)[nH]c4=O)O[C@@H]3COP(=O)(O)O[C@H]3C[C@H](n4ccc(N)nc4=O)O[C@@H]3COP(=O)(O)O[C@H]3C[C@H](n4ccc(N)nc4=O)O[C@@H]3COP(=O)(O)O[C@H]3C[C@H](n4ccc(N)nc4=O)O[C@@H]3CO)O2)c(=O)[nH]c1=O`, in data set [1], the Stability result is listed as “Stable”.

On to `Cc1cn([C@H]2C[C@H](OP(=O)(O)O)[C@@H](CO[P@@](=O)(O[C@H]3C[C@H](n4cc(C)c(=O)[nH]c4=O)O[C@@H]3COP(=O)(O)O[C@H]3C[C@H](n4cc(C)c(=O)[nH]c4=O)O[C@@H]3COP(=O)(O)O[C@H]3C[C@H](n4cc(C)c(=O)[nH]c4=O)O[C@@H]3COP(=O)(O)O[C@H]3C[C@H](n4ccc(N)nc4=O)O[C@@H]3COP(=O)(O)O[C@H]3C[C@H](n4ccc(N)nc4=O)O[C@@H]3COP(=O)(O)O[C@H]3C[C@H](n4ccc(N)nc4=O)O[C@@H]3CO)SCCCCCCN)O2)c(=O)[nH]c1=O`, for which, in data set [1], the Stability result is recorded as “Stable”.

These data come from ChEMBL document CHEMBL2057188, “Hybridizing ability and nuclease resistance profile of backbone modified cationic phosphorothioate oligonucleotides” (Bioorg Med Chem, 2012).
